Bioassay records: PubChem, several laboratories
WT yeast gro inh – growth inhibition of WT strain, primary screen, mitochondrial fusion inhibitor project, WT and mutant strains, chemical genetic; mitochondrial fusion phenotypic screen; inhibition, % at 10 µM; actives 2.1% (n = 190,000); AID 1362, 2008; in the data active = inhibition above about 58%; tested in S. cerevisiae
14-3-3 Bad PPI – inhibitors of 14-3-3 zeta/Bad binding, primary screen, biochemical, TR-FRET, bovine 14-3-3 zeta; 14-3-3 protein zeta/delta (Bos taurus), P63103; AID 781, 2007; actives 0.71% (n = 220,000); TR-FRET 14-3-3zeta/Dy647-pBad peptide displacement, 1 h; inhibition, % at 21.7 µM;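 active = inhibition above about 70%, limit read from the data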
eIF4E-4G inh – eIF4E–eIF4G protein interaction inhibitors, primary screen, biochemical, uHTS, TR-FRET, eIF4GI fragment. Eukaryotic translation initiation factor 4E (Mus musculus) + Eukaryotic translation …. TR-FRET eIF4E-eIF4GI(517-606) binding, 2 h. inhibition, % at 21.7 µM. actives 0.37% (n = 220,000). AID 782, 2007
NCF1 inh – p47phox/p22phox peptide binding inhibitors, primary screen, biochemical, uHTS, NADPH oxidase regulatory subunit. inhibition, % at 24.7 µM. actives 0.53% (n = 220,000). fluorescence polarization, 2 h. Neutrophil cytosol factor 1 (Homo sapiens), P14598
EBV gp42 block – Epstein-Barr virus gp42 inhibitors, primary screen, biochemical, uHTS, fluorescence polarization; Glycoprotein 42 (Epstein-Barr virus (strain AG876)), Q1HVG2; AID 1085, 2008; actives 0.42% (n = 220,000); inhibition, % (tested at 21.74 µM); Fluorescence polarization binding assay, mP read-out; in the data active = inhibition above about 50%
RBBP9 inhibitor – human RBBP9 inhibitors, primary screen, biochemical, fluorescence polarization, FP-Rh probe, HTS. Serine hydrolase RBBP9 (Homo sapiens), O75884. recombinant RBBP9. inhibition, % at 7.94 µM. actives 0.2% (n = 220,000). AID 1515, 2009;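 active = inhibition above the campaign mean of all tested compounds plus 3 SD, cut at about 14% in these data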
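system = RBBP9 protein | input = RBBP9 at 2.5 µM in dispensed solution, before mixing | measured by = fluorescence polarization (mP), excitation 525 nm, emission 598 nm | incubation = enzyme-compound preincubation 30 min, then probe labeling 45 min, 25 °C | buffer or medium = Tris-NaCl-Pluronic buffer, pH 8.0 | compound = single dose 7.94 µM | also added = FP-Rh probe, 375 nM dispensing solution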
Large screens that a line does not name were inactive; ! = repeats disagree; [ ] = another dose, or the depositor's remark. Shown are actives, neighbours in structure and some others; about 3.7% of the full set was active somewhere.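 Rule for the calls, unless noted: active = inhibition above about 30% (limit read from the data); inactive = the rest.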

COc1ccc(OCC(=O)Nc2cc(-c3nn(C)c(=O)c4ccccc34)ccc2N2CCOCC2)cc1	none (no result: WT yeast gro inh)
Cc1cc(C)cc(NC(=O)c2ccc([N+](=O)[O-])o2)c1	WT yeast gro inh 77.6
CC(=O)NC(=S)Nc1ccc(S(=O)(=O)N(C)Cc2ccccc2)cc1	none
Cc1ccc(/C(N)=N/OC(=O)N2c3ccccc3Sc3ccccc32)cc1	none (no result: WT yeast gro inh, 14-3-3 Bad PPI, eIF4E-4G inh, NCF1 inh, EBV gp42 block)
O=C(NCc1cccs1)C(=O)NCC(c1ccco1)N1CCN(c2ccccc2F)CC1 (configuration not stated)	none
O=C(CNC1CCN(Cc2ccccc2)CC1)Nc1ccc(S(=O)(=O)N2CCCCC2)cc1	none (no result: WT yeast gro inh)
CCOC(=O)C1CCC(CNCc2ccccc2C)CC1 (configuration not stated)	none
CN1CCN(C2=Cc3ccccc3Sc3cc(F)c(Cl)cc32)CC1	WT yeast gro inh 98.5
O=C1/C(=C/c2ccncc2)CCC/C1=C\c1ccncc1	WT yeast gro inh 64
COCCNC(=S)NCc1ccc2[nH]c3c(c2c1)CCCC3	none
O=C(COc1ccc(Br)cc1)c1ccc2c(c1)CCCC2	none
CN1CCN(C2=Nc3ccccc3Oc3ccc(Cl)cc32)CC1	NCF1 inh 38.5!
COc1ccc(S(=O)(=O)N2CC3CCCN3c3cc(C(F)(F)F)ccc32)cc1 (configuration not stated)	WT yeast gro inh 74.8
COc1cccc(-n2nc(C#N)c(Cl)cc2=O)c1	WT yeast gro inh 77
COc1ccc(/C=N/NC(=O)CN(C2=NS(=O)(=O)c3ccccc32)c2ccccc2)cc1	NCF1 inh 31
Cc1ccc(C(=O)O/N=C2\CCCc3ccccc32)cc1	none
COC(=O)COc1ccc(/C=N/NC(=O)c2ccc(N(Cc3ccccc3)S(C)(=O)=O)cc2)cc1	NCF1 inh 55
COc1ccc(-c2nnc(SCc3ccccc3F)o2)cc1OC	none
O=c1cc2c(nn1Cc1cccc(Cl)c1)-c1ccccc1CC2	WT yeast gro inh 81
O=C(Cc1ccccc1)NC1c2ccccc2-c2ccccc21	none
O=C(Cc1ccccc1)NCCc1ccc(Cl)cc1Cl	none
CCCc1nc2ccccc2c(NC(=O)CN(CC)CC)c1CC	14-3-3 Bad PPI 80
c1ccc(Nc2cccc(Nc3ccccc3)c2)cc1	WT yeast gro inh 71
O=C(CSc1nc(-c2ccc(F)cc2)nc2c1Cc1ccccc1O2)Nc1ccc(C(=O)O)cc1	14-3-3 Bad PPI 96.8, eIF4E-4G inh 62.1, EBV gp42 block 74.3
Cc1ccc(CNC(=O)Cc2ccc(-n3cccc3)cc2)cc1	none
CCCC(=O)N1CCN(c2ccc(NC(=O)c3ccc([N+](=O)[O-])o3)cc2Cl)CC1	WT yeast gro inh 85.6
Cc1nsc2c1ccc1ccccc12	none
CCN(CC)CCNC(=O)c1cn(-c2ccccc2)nc1-c1cccs1	none (no result: WT yeast gro inh)
COCC(C)n1c(SCc2nc3ccccc3c(=O)[nH]2)nc2ccccc2c1=O (configuration not stated)	none
O=[N+]([O-])c1cccc(N/N=C/c2cccc(O)c2O)c1	WT yeast gro inh 62.1
CC(NC(=O)/C(=C/c1cccc([N+](=O)[O-])c1)NC(=O)c1ccco1)C(=O)O (configuration not stated)	none
COc1ccc2cc3c(N)nn(C(=O)c4ccc(Cl)c([N+](=O)[O-])c4)c3nc2c1	14-3-3 Bad PPI 73.8[fluorescence artefact?]
O=C(CCN1c2ccccc2Sc2ccccc21)Oc1ccccc1	none
Oc1ccccc1/C=N/Nc1ncc(Br)cn1	none
COC(=O)c1cc(C(=O)OC)cc(N2C(=O)CC(NNC(=O)c3ccc(C)cc3)C2=O)c1 (configuration not stated)	NCF1 inh 129.6
O=C(NCc1ccc(Cl)cc1)c1ccc(CNc2c(N3CCCC3)c(=O)c2=O)cc1	eIF4E-4G inh 56.6 (no result: WT yeast gro inh)
CCOC(=O)c1oc2cccc(O)c2c1C	none (no result: 14-3-3 Bad PPI, eIF4E-4G inh)
COc1cc(/C=C(\C#N)c2nc3ccccc3[nH]2)cc(Br)c1OCc1ccccc1	none
CCCCC(CC)C(=O)Oc1ccc(O)c(C(C)(C)C)c1 (configuration not stated)	WT yeast gro inh 91
CCCCCc1ccc(OCCOCCn2c[n+](C)c3ccccc32)c(CCCCC)c1	WT yeast gro inh 96, 14-3-3 Bad PPI 91, NCF1 inh 75
Cc1cc(-c2nnc(SCC(=O)Nc3nccs3)o2)no1	none (no result: WT yeast gro inh)
Cc1ccc(NS(=O)(=O)c2cc(NC(=O)c3ccc4c(c3)NC(=O)CS4)ccc2Cl)c(C)c1	none
COc1ccc(/C=C/c2cc(-c3ccc(C)cc3)o[n+]2C)cc1	WT yeast gro inh 58.3
O=c1oc2c(O)c(O)cc3c(=O)oc4c(O)c(O)cc1c4c23	14-3-3 Bad PPI 97.5[fluorescence artefact?], eIF4E-4G inh 56.4[fluorescence artefact?], EBV gp42 block 86.5
CCOC(=O)c1ccc(COC(=O)c2ccc3c(c2)-c2ccccc2C3=O)cc1	none
Oc1ccccc1/C=N/Nc1ccccc1	WT yeast gro inh 79.4
COc1cccc(-c2nc3ccccc3s2)c1	none
Nc1c(C(=O)O)sc2nc3c(cc12)CCCC3	none (no result: WT yeast gro inh)
CCOC(=O)C(CC)(CC)C(=O)/C=C/c1ccc(Br)cc1	WT yeast gro inh 61.4
COc1ccccc1NC(=O)c1ccc(S(=O)(=O)N(C)C)cc1	eIF4E-4G inh 38[fluorescence artefact?]
Cc1ccc(CNC(=O)c2ccc(-n3cccc3)cc2)cc1	eIF4E-4G inh 38.4, EBV gp42 block 51.5
COc1ccc(OC)c(-n2c(=S)[nH]c3cc(C(=O)N4CCN(c5ccccc5)CC4)ccc3c2=O)c1	none
CC(=O)Nc1ccc(C(=O)Nc2cccc(-c3cnc4ccccc4n3)c2)cc1	14-3-3 Bad PPI 81, eIF4E-4G inh 36, NCF1 inh 33
O=C(O)CCC(=O)NN1C(=O)c2ccccc2NC1c1ccc(F)cc1 (configuration not stated)	none (no result: WT yeast gro inh)
O=C(NC1CCCCC1)N1CCSC1=Nc1ccccc1	WT yeast gro inh 59.9
CN1CCN(c2nc(-c3ccccc3)ncc2S(=O)(=O)c2ccccc2)CC1	none
COC(=O)CSc1nc(SCc2ccc(C)cc2)nc2c1CCCC2	WT yeast gro inh 70
COc1ccc(Cl)cc1NC(=O)CCc1nc(-c2ccccc2F)no1	none
COc1ccc(-n2c(N)c(C#N)c3ccc([N+](=O)[O-])cc3c2=O)cc1	EBV gp42 block 52
CCCNC(=O)Cn1sc2nc(C)cc(C)c2c1=O	none (no result: WT yeast gro inh)
